# NSD2 inh: NSD2 histone methyltransferase inhibitors, primary screen, biochemical, AlphaScreen, single concentration, set 2; Histone-lysine N-methyltransferase NSD2 (Homo sapiens), O96028; NSD2 peptide methylation, 120 min; inhibition, % at 12.5 µM; 310,000 tested, 0.54% active; AID 743445, 2014; in the data active means inhibition above about 50%
# CTSL1 counter: Fasciola hepatica cathepsin L1 inhibitors, primary screen, counter-screen for PFM18AAP inhibitor project, biochemical, QFRET, fluorogenic peptide substrate. recombinant F. hepatica cathepsin L1, Z-Leu-Arg-MCA fluorescence. inhibition, % at 5.96 µM. 300,000 tested, 0.49% active. AID 1906, 2009;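 active means inhibition above the mean of all tested compounds plus 3 SD, set per screening campaign, cut at about 17% in these data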;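 further: 0% = plate median of test compound wells and 100% = 1 µM Z-Phe-Ala-diazomethylketone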
# SUMO HTRF inh: inhibitors of in vitro SUMOylation cascade, primary screen, biochemical, HTRF, uHTS; inhibition, % at 35 µM; 290,000 tested, 0.36% active; HTRF SUMOylation assay, SAE1/SAE2 + UBC9; in the data active means inhibition above about 50%, passing the limit was not always enough
# Target sequence (P63279 whole entry, looked up): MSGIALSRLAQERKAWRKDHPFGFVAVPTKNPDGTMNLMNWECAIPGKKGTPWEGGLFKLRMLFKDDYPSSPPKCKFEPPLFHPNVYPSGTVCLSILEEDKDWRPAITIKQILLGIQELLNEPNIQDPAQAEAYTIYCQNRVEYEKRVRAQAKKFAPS
# TDP2 absorb: human TDP2 enzyme inhibitors, primary screen, biochemical, epi absorbance, recombinant enzyme; inhibition, % at 12.8 µM; Tyrosyl-DNA phosphodiesterase 2 (Homo sapiens), O95551; AID 720702, 2013; 370,000 tested, 0.34% active; T5PNP hydrolysis, p-nitrophenol absorbance 415 nm;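 active means inhibition above the mean of all tested compounds plus 3 SD, set per campaign, cut at about 25% in these data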;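 further: 0% = DMSO with enzyme and 100% = buffer with substrate but no TDP2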
# Target sequence (O95551 whole entry, looked up): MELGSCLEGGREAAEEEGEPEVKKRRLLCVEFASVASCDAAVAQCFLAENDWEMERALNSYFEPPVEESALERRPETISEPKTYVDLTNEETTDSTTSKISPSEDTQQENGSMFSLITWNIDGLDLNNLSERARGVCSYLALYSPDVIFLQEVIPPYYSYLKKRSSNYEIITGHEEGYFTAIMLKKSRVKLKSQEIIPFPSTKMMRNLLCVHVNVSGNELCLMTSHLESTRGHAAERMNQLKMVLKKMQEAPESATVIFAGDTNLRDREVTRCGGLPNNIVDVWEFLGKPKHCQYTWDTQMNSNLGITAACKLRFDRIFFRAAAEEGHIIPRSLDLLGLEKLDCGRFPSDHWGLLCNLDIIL
#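 Test system: human TDP2 enzyme; Input: 120 nM TDP2 per well; Buffer or medium: Mg2+-containing Tris-HCl buffer, pH 7.5; Reagent: 5 mM T5PNP; Dosing: 12.8 µM single point, 1% DMSO; Incubation: reaction 2 h, 37 °C; Detection: p-Nitrophenol epi absorbance; Read-out: % inhibition relative to enzyme-containing and enzyme-free wells; Replicates: single well per compound.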
# * marks the source's active call; other numbers are inactive results; · = not tested or not shown; ! = repeats disagree. The list is not random: actives were taken first. Their share in the collection is about 1.2%.
SMILES,NSD2 inh,CTSL1 counter,SUMO HTRF inh,TDP2 absorb
S=c1[nH]nc(-c2n[nH]c3c2CCC3)n1N=Cc1c[nH]c2ccccc12,5.7,·,·,-3.4
O=C1C(Cl)=C(N2CCN(c3ccccc3[N+](=O)[O-])CC2)C(=O)c2ccccc21,·,8.6,79.7,61.9*
CC(=O)c1sc(Nc2ccc3c(c2)OCO3)nc1C,·,·,·,3.4
CCCCCOCC1CC(C/C(C)=N/NC(N)=S)C(=O)O1 (configuration not stated),-0.2,17.6*,3.4,4.1
COc1cc(CC(=O)OCC(=O)NC2CC2)cc(OC)c1OC,-1.0,46.1*,-6.0,2.9
O=C(O)c1cc2cccc(S(=O)(=O)N3CCOCC3)c2cc1O,·,-2.1,51.8*,-3.6
O=C(CC[C@H]1O[C@@H](n2ccc(=O)[nH]c2=O)[C@H](O)[C@@H]1O)N[C@H](Cc1ccccc1)C(=O)NCC1CCCO1 (some centres not stated),·,·,·,-1.8
C=CCNc1nc(C(=O)OCC(=O)Nc2c(Cl)cccc2C(F)(F)F)cs1,-1.9,0.2,·,12.9
O=C1Nc2ccccc2N2CCCC12 (configuration not stated),·,71.0*,14.9,·
CS(=O)(=O)N(CC(=O)Nc1ccccc1C(=O)N1CCCC1)c1ccccc1Br,-0.8,-1.2,11.9,-13.6
O=C(COC(=O)c1ccc([N+](=O)[O-])s1)Nc1ccc(Cl)cn1,10.7,44.5*,-1.1,3.5
CCCCNC(=O)[C@H]1C[C@H]1[C@@H](O)[C@H](CO)NC(=O)[C@H](CC(C)C)NC(=O)OC(C)(C)C,·,43.6*,9.2,·
O=C(COC(=O)c1ccc([N+](=O)[O-])s1)NCc1ccccc1,23.8,57.3*,10.9,10.3
Cc1ccccc1NS(=O)(=O)c1ccc(C(=O)N2CCC2)cc1,-0.3,18.6*,·,-9.8
CC(C)(C)S(=O)N1Cc2cc(C(=O)Nc3ccc(-c4ccccc4)cc3)nc(-c3cccc(-c4cc5ccccc5o4)c3)c2[C@@H]1CCO (some centres not stated),·,·,·,7.3
CCCC(=O)OC[C@H]1CN(C2CCCC2)S(=O)(=O)c2c(Oc3ccc(F)cc3OC)cccc2O1,·,·,·,-0.5
CCOc1ccc(C(=O)Nc2cccc(C(=O)Nc3cc(C)ccn3)c2)cc1,-1.4,·,·,·
O=C(O)/C=C/c1cn(-c2ccccc2)nc1-c1ccccc1,0.5,-0.6,4.6,-13.9
CCOC(CNC(=O)c1ccc2c(c1)ncn2-c1ccc(F)c(F)c1)OCC,8.6,-3.1,10.0,-0.1
CCN(CC)C(=O)c1sc2nc(-c3ccncc3)[nH]c(=O)c2c1C,-0.5,2.8,51.9*,10.1
CC(C)(C)CCN1CCC[C@H](NC(=O)COc2ccc(F)c(Cl)c2)C1,2.4,·,·,6.9
O=C(CCN1CCN(c2ccccc2)CC1)N/N=C/c1ccc(O)c(O)c1O,21.3,·,76.4*,14.7
O=C(OCC#CCSc1nnc(-c2cccc3ccccc23)o1)c1ccc(F)cc1F,-3.0,·,·,-12.3
CCc1nc2c(OCC(=O)N3CCOCC3)cccn2c1N(C=O)Cc1ccccc1,10.9,·,·,-2.5
CC1CCN(Cc2c(C(=O)N/N=C/c3cc(Cl)ccc3O)nnn2-c2nonc2N)CC1,-5.5,4.6,81.8*,-4.8
SMILES,NSD2 inh,CTSL1 counter,SUMO HTRF inh,TDP2 absorb
C=CCn1c(N)c(C(=O)OC(C)(C)C)c2nc3ccccc3nc21,-10.1,·,97.7*,7.2
Cc1ccc(NC(=O)c2sc(N)nc2-c2ccc([N+](=O)[O-])cc2)cc1C,-2.6,7.5,28.0,-11.2
COc1ccc(-c2csc(=Nc3ccccc3)n2CC(O)c2ccc([N+](=O)[O-])cc2)cc1 (configuration not stated),1.6,·,·,·
CCOC(=O)c1c(NC(=O)CCl)sc(CN(C)C)c1-c1ccccc1,-4.0,22.0*,21.1,-4.3
CC1CN(CCCCOc2ccc3ccccc3c2)CC(C)O1 (configuration not stated),3.3,18.5*,2.0,3.4
Cc1nc2c(nc1C)C(=O)c1ccccc1C2=O,48.4,·,·,6.2
Cc1cccc(Nc2nnc(SCC(=O)Nc3cccnc3Cl)s2)c1,0.4,27.0*,2.0,-11.3
CCCCOCCCNC(=O)C[C@@H]1C[C@]2(C(=O)OCC)CCC3=C2N(CCC3)C1=O,·,·,·,8.2
CC(CCN1CCC(C(O)(c2ccccc2)c2ccccc2)CC1)Oc1cccc(Br)c1 (configuration not stated),·,·,·,-10.7
Cc1cc(NC(=S)NC(=O)C2CCCC2)ccc1Br,-3.5,·,·,·
CN(C(=O)c1ccc(F)cc1)c1ccc(OCC(=O)Nc2ccccc2C(=O)O)cc1,-2.9,·,·,5.2
CC1CCCN(c2nc3ccccc3nc2C(C#N)S(=O)(=O)c2ccccc2)C1 (configuration not stated),4.6,0.4,50.1*,0.3
CC1=NN(c2ccccc2)C(=O)/C1=C/c1ccc(Cl)cc1,·,·,77.9,70.6*
Cc1ccc(/C=C/C2=Cc3c(sc(NC(=O)CSc4n[nH]c(N)n4)c3C#N)C(C)(C)C2)o1,·,11.6,70.2*,·
O=C(O)c1cc(Cl)c(Cl)cc1C(=O)Nc1cccc2cccnc12,9.6,0.3,75.9*,-5.1
CCCOC(=O)C1=C(C)NC2=C(C(=O)C(C(=O)OC)C(C)C2)C1c1ccc(N(CC)CC)cc1 (configuration not stated),3.8,20.3*,7.7,-1.8
O=C(CCl)Nc1c(C(=O)Nc2ccc3c(c2)OCCO3)oc2ccccc12,-1.7,58.2*,3.1,6.7
CCC(C)n1c(NC(=O)c2ccccc2)c(C#N)c2nc3ccccc3nc21 (configuration not stated),·,2.3,·,76.6*
CNc1c(NS(=O)(=O)c2ccc(C3CCCCC3)cc2)c(=O)oc2ccccc12,1.1,-2.6,16.4,14.4
COC(CNC(=O)c1ccc2c(c1)ncn2-c1ccc(F)c(F)c1)OC,-2.1,18.0*,-4.0,1.7
C[C@H]1CN([C@@H](C)CO)C(=O)CCCn2nncc2CO[C@H]1CN(C)S(=O)(=O)c1ccccc1,·,·,·,10.4
CC(/C=N/n1c(-c2ccco2)n[nH]c1=S)=C\c1ccco1,10.3,1.9,64.4*,11.8
CCOC(=O)c1c(NC(=O)CN2CCCCC2)sc(CN(C)C)c1-c1ccccc1,5.8,-4.0,-17.6,-0.8
COc1ccc(CNC(=O)c2sc(=O)n(Cc3ccccc3OC)c2C)cc1,·,·,·,-7.8
COc1ccc(CCn2c(C)cc(C(=O)CCl)c2C)cc1OC,10.3,43.6*,11.0,3.2
CCC(NC(=O)NCc1ccccc1)(C(F)(F)F)C(F)(F)F,-2.9,-1.1,1.1,-3.9
Cc1[nH]n(-c2ccccc2)c(=O)c1C(c1ccccc1[N+](=O)[O-])C(C#N)C#N (configuration not stated),1.4,-4.1,10.0,74.9*
O=c1[nH][nH]c2c([N+](=O)[O-])ccc(F)c12,22.2,·,·,2.4
CC1CCCCN1CCNC(=O)c1cc2c(-c3ccccc3F)nn(C)c2s1 (configuration not stated),·,3.9,21.1,1.1
